The record followed here is ChEMBL document CHEMBL1147676, “Synthesis and antitumor characterization of pyrazolic analogues of the marine pyrroloquinoline alkaloids: wakayin and tsitsikammamines” (J Med Chem, 2006).

The subject of test [1] is HCT-15. Nature of the test: Antiproliferative activity against human HCT15 cell line at 10 uM. The test is classed as functional. Put shortly: (§1)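 Growth inhibition at the top 10 μM concentration of a 72 h XTT/PMS proliferation assay (4 h stain, 492 nm, four wells), expressed against 0.1% DMSO control. Cells were in phenol-red-free RPMI with 10% FCS, seeded at 2000 cells/well (HCT15, PC3, CT26, Renca) or 1000 cells/well (HT29), and dosed 24 h after seeding.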

The subject of test [2] is PC-3. Nature of the test: Antiproliferative activity against human PC3 cell line at 10 uM. The test is classed as functional. The essentials: as §1
Test [3] concerns HT-29. Nature of the test: Antiproliferative activity against human HT29 cell line at 10 uM. The test is classed as functional. The essentials: as §1
The test system of test [4] is Renca. Nature of the test: Antiproliferative activity against mouse Renca cell line at 10 uM. The test is classed as functional. The essentials: as §1
The target in test [5] is DNA topoisomerase II (Homo sapiens) (UniProt P11388+Q02880). Nature of the test: Inhibition of topoisomerase 2 DNA cleavage activity. The test is classed as protein assay. Put shortly:
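Human topoisomerase II (4 units) incubated with 0.25 μg pRYG DNA and 0.5 mM ATP (final) for 30 min at 37 °C. Stopped with 1% SDS, proteinase K (50 μg/mL, 15 min), CIA extraction, and 1% agarose gel at 75 V for 3.5 h, then post-stained with 0.5 μg/mL ethidium bromide. Reported value is the lowest concentration abolishing relaxed or linear DNA.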

Test [6] concerns the target T1, DNA topoisomerase 1 (Homo sapiens) (UniProt P11387).
T1 sequence (whole entry): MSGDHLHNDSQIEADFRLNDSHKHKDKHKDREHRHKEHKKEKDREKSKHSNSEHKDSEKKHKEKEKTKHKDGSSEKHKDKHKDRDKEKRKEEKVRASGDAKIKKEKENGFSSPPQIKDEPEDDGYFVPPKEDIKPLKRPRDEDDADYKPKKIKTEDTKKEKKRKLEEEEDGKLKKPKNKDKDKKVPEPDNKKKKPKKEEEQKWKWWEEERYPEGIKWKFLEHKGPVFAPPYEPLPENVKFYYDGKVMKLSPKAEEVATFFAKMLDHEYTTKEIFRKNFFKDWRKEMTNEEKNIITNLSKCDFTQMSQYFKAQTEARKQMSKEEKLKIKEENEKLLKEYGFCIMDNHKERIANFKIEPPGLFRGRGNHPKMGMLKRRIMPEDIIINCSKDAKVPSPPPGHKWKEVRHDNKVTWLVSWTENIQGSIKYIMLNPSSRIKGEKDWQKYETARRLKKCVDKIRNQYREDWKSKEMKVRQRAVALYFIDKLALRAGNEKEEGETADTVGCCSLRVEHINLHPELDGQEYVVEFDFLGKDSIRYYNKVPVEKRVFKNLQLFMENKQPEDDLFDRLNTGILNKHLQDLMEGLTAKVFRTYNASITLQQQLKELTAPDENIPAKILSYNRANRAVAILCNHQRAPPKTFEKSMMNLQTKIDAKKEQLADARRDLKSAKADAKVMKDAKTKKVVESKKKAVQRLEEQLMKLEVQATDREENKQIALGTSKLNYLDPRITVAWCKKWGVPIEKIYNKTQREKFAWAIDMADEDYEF
Briefly: Inhibition of topoisomerase 1 DNA cleavage activity. Put shortly:
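Human topoisomerase I (2 units) incubated with 0.25 μg DNA I for 30 min at 37 °C with or without compound. Stopped with 1% SDS, proteinase K (50 μg/mL, 15 min, 37 °C), extracted twice with CIA, and run on 1% agarose (3.5 h, 75 V). Gel stained afterwards with ethidium bromide. Active concentration is the lowest giving complete inhibition, i.e. no relaxed or linear DNA.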

Test [7] deals with CT26. Nature of the test: Antiproliferative activity against mouse CT26 cell line at 10 uM. The test is classed as functional. Put shortly: as §1
For test [8], the system named is Renca. Nature of the test: Antiproliferative activity against mouse Renca cell line. The test is classed as functional, cell-based. The essentials:
(§2)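 Cells grown in RPMI with 10% heat-inactivated FCS, no antibiotics, 37 °C, 5% CO2, and checked mycoplasma-free. Seeded at 2000 cells/well (HCT15, PC3, CT26, Renca) or 1000 cells/well (HT29). After 24 h, exposed for 72 h to nine concentrations from 1 nM to 10 μM in phenol-red-free medium, 0.1% DMSO final. Read by XTT/PMS reduction (4 h, 492 nm), four wells per concentration. IC50 from a four-parameter logistic fit of growth as % of DMSO control.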

Test [9] concerns HCT-15. Briefly: Antiproliferative activity against human HCT15 cell line. The test is classed as functional, cell-based. The essentials: as §2
Test [10] relates to HT-29. Briefly: Antiproliferative activity against human HT29 cell line. It counts as functional, cell-based. The essentials:
as §2

For test [11], the system named is PC-3. Nature of the test: Antiproliferative activity against human PC3 cell line. The test is classed as functional, cell-based. Put shortly: as §2
Test [12] concerns CT26. Briefly: Antiproliferative activity against mouse CT26 cell line. It counts as functional, cell-based. The essentials:
as §2

Consider `Cc1ccc(S(=O)(=O)n2cc3c4c2C(=O)c2cn[nH]c2C4=NCC3)cc1`, for which the inhibition at 10 µM in the test with HCT-15 [1], in the test with PC-3 [2], in the test with HT-29 [3], in the test with Renca [4] and with CT26 [7] was 0% throughout. In addition, the Inhibition in [5] is above 300 µM; in [6] it was 300 µM.
`Cc1ccc(S(=O)(=O)n2cc3c4c2C(=O)c2n[nH]cc2C4=NCC3)cc1`: the inhibition at 10 µM with HCT-15 [1], with PC-3 [2], in the test on HT-29 [3], in the test on Renca [4] and in the test with CT26 [7] was 0% throughout. The Inhibition in test [5] is above 100 µM; in test [6], 100 µM.
As for `O=C1c2n[nH]c(-c3ccc(O)cc3)c2C2=NCCc3c[nH]c1c32`, the inhibition at 10 µM in the test on HCT-15 [1], in the test on PC-3 [2], in the test on HT-29 [3], with Renca [4] and in the test on CT26 [7] was 0% throughout. For the same compound, the figures for the Inhibition in test [5] and in test [6] were 100 µM and above 100 µM, respectively.
As for `CC[C@@]1(O)C(=O)OCc2c1cc1n(c2=O)Cc2cc3ccccc3nc2-1` [CAMPTOTHECIN], the concentration for half-maximal inhibition (IC50) in the test on Renca [8] turned out to be 0.304 µM; with HCT-15 [9], 0.018 µM; with HT-29 [10] it was 0.03 µM; in the test on PC-3 [11], 0.052 µM; in the test with CT26 [12], 0.034 µM.
On to `O=C1c2[nH]cc3c2C(=NCC3)c2c(-c3ccccc3)n[nH]c21`, for which the inhibition at 10 µM with HCT-15 [1], with PC-3 [2], in the test with HT-29 [3], in the test with Renca [4] and with CT26 [7] was 0% in each case. For the same compound, the Inhibition was above 100 µM in test [5] and 100 µM in test [6].
Take `Cn1ncc2c1C(=O)c1[nH]cc3c1C2=NCC3`: the inhibition at 10 µM was determined as 0% with HCT-15 [1]; 0% in the test on PC-3 [2]; 4% with HT-29 [3]; 6% in the test with Renca [4]; 7% in the test with CT26 [7]. The Inhibition in test [5] and in test [6] was above 100 µM each time.
For `O=C1c2[nH]cc3c2C(=NCC3)c2[nH]nc(-c3ccccc3)c21`, the half-inhibitory concentration (IC50) in the test on HCT-15 [9] was 2.7 µM. For the same compound, the inhibition at 10 µM with PC-3 [2] turned out to be 0%; in the test on HT-29 [3], 47%; with Renca [4] it was 0%; in the test on CT26 [7], 0%. For the same compound, the Inhibition in test [5] and in test [6] was above 100 µM throughout.
As for `Cc1ccc(S(=O)(=O)n2cc3c4c2C(=O)c2[nH]nc(-c5ccccc5)c2C4=NCC3)cc1`, the inhibition at 10 µM in the test on HCT-15 [1], with PC-3 [2], in the test on HT-29 [3], in the test on Renca [4] and in the test with CT26 [7] was 0% throughout. The compound also registered an Inhibition in test [6] of 300 µM.
For the compound `COc1cc([C@@H]2c3cc4c(cc3[C@@H](O[C@@H]3O[C@@H]5CO[C@@H](C)O[C@H]5[C@H](O)[C@H]3O)[C@H]3COC(=O)[C@H]23)OCO4)cc(OC)c1O` [ETOPOSIDE], the IC50 is 2.9 µM in the test with Renca [8]; 4.5 µM in the test with HCT-15 [9]; 6.6 µM in the test on HT-29 [10]; 7.8 µM in the test on PC-3 [11]; 0.2 µM in the test with CT26 [12]. For the same compound, in test [5], the Inhibition worked out at 100 µM.
For the compound `Cc1ccc(S(=O)(=O)n2cc3c4c2C(=O)c2c(n[nH]c2C2(O)C(=O)N(C)c5ccccc52)C4=NCC3)cc1` (configuration not stated), the IC50 in the test on Renca [8] came out at 1.9 µM; with HCT-15 [9] it was 1.6 µM; in the test on HT-29 [10], 2.9 µM; in the test on PC-3 [11], 5.2 µM; with CT26 [12], 2.9 µM. This compound also registered an Inhibition in test [6] above 100 µM.
As for `Cn1ncc2c1C1=NCCc3c[nH]c(c31)C2=O`, the concentration for half-maximal inhibition (IC50) with Renca [8] was found to be 6.3 µM; in the test on HT-29 [10], 3.6 µM; with CT26 [12], 7 µM. For the same compound, the inhibition at 10 µM in the test with HCT-15 [1] and with PC-3 [2] was 0% in each case. For the same compound, the values for the Inhibition in [5] and in test [6] were 100 µM and above 100 µM, respectively.
In the case of `O=C1c2c[nH]nc2C2=NCCc3c[nH]c1c32`, the inhibition at 10 µM in the test with HCT-15 [1] came out at 25%; in the test with PC-3 [2] it was 0%; in the test on HT-29 [3] it was 45%; in the test on Renca [4] it was 0%; in the test on CT26 [7], 0%. Also, the values for the Inhibition in [5] and in [6] were 100 µM and above 100 µM, respectively.
Take `O=C1c2[nH]ncc2C2=NCCc3c[nH]c1c32`: the inhibition at 10 µM with HCT-15 [1], with PC-3 [2], in the test with HT-29 [3], with Renca [4] and in the test on CT26 [7] was 0% in each case. In addition, the Inhibition was 100 µM in [5] and above 100 µM in test [6].
In the case of `Cc1ccc(S(=O)(=O)n2cc3c4c2C(=O)c2[nH]nc(-c5ccc(O)cc5)c2C4=NCC3)cc1`, the inhibition at 10 µM in the test on HCT-15 [1] is 0%; with PC-3 [2], 0%; with HT-29 [3], 23%; in the test with Renca [4], 0%; with CT26 [7], 0%. Besides, the Inhibition was above 100 µM in [5] and 30 µM in test [6].
With `Cc1ccc(S(=O)(=O)n2cc3c4c2C(=O)c2c(-c5ccccc5)n[nH]c2C4=NCC3)cc1`, the inhibition at 10 µM with HCT-15 [1], in the test with PC-3 [2], with HT-29 [3], with Renca [4] and in the test with CT26 [7] was 0% in each case. Further, the Inhibition in [5] is above 100 µM; in test [6], 100 µM.
Consider `Cc1ccc(S(=O)(=O)n2cc3c4c2C(=O)c2cnn(C)c2C4=NCC3)cc1`, for which the IC50 with Renca [8] came out at 4.6 µM; with HCT-15 [9] it was 5 µM; with HT-29 [10] it was 1.9 µM; in the test with PC-3 [11], 5.8 µM; in the test on CT26 [12], 4.9 µM. The Inhibition in [5] and in [6] was above 100 µM in each case.
In the case of `Cc1ccc(S(=O)(=O)n2cc3c4c2C(=O)c2c(cnn2C)C4=NCC3)cc1`, the 50% inhibitory concentration (IC50) with Renca [8] worked out at 0.14 µM; in the test on HCT-15 [9], 6.5 µM; in the test with HT-29 [10], 3.1 µM; in the test on PC-3 [11], 4.9 µM; in the test on CT26 [12], 5.3 µM. In test [6], this compound gave an Inhibition of 300 µM.
For the compound `O=C1c2[nH]cc3c2C(=NCC3)c2n[nH]c(-c3ccc(O)cc3)c21`, the inhibition at 10 µM in the test on HCT-15 [1], in the test with PC-3 [2], with HT-29 [3], in the test on Renca [4] and in the test with CT26 [7] was 0% each time. In addition, the results for the Inhibition in test [5] and in test [6] were above 300 µM and 300 µM, respectively.
As to `Cc1ccc(S(=O)(=O)n2cc3c4c2C(=O)c2c(-c5ccc(O)cc5)n[nH]c2C4=NCC3)cc1`, the inhibition at 10 µM in the test with HCT-15 [1] came to 0%; with PC-3 [2], 0%; with HT-29 [3], 41%; in the test on Renca [4], 0%; with CT26 [7] it was 0%. The Inhibition in test [5] came out at 100 µM; in test [6] it was 10 µM.
